Experimental data taken from ChEMBL document CHEMBL1151920, “Synthesis and biological evaluation of penem inhibitors of bacterial signal peptidase” (Bioorg Med Chem Lett, 2009).
≈ marks a conversion by molar mass, not a printed value.

Legend:
Escherichia coli = experiment: Antibacterial activity against permeabilizing agent polymyxin B-treated Escherichia coli ATCC 25922 after 18 hrs by liquid dilution method; assay type: functional; details: ATCC 25922, 18 h
How it was run: (§1)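 Broth microdilution MIC. Compounds 2-fold serially diluted in cation-adjusted Mueller–Hinton broth. Bacteria grown to 10^8 cfu/mL, then inoculated at a final 5 × 10^5 cells/mL. Incubated 37 °C, 18 h. MIC taken as the lowest concentration giving no visible growth. E. coli ATCC25922 was tested in the presence of polymyxin B as permeabilizing agent.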

Staphylococcus aureus [1] = experiment: Antibacterial activity against Staphylococcus aureus 8325 after 18 hrs by liquid dilution method; assay type: functional; details: Staphylococcus aureus, 8325, 18 h; how it was run: as §1
[2] = system: Staphylococcus epidermidis; experiment: Antibacterial activity against Staphylococcus epidermidis RP62A after 18 hrs by liquid dilution method; assay type: functional; how it was run: as §1
Staphylococcus aureus [3] = experiment: Antibacterial activity against methicillin-resistant Staphylococcus aureus USA300 after 18 hrs by liquid dilution method; assay type: functional; details: USA300, 18 h
Signal peptidase I = Signal peptidase I (Escherichia coli K-12, UniProt P00803); experiment: Inhibition of Escherichia coli signal peptidase
Chain of Signal peptidase I (P00803 whole entry): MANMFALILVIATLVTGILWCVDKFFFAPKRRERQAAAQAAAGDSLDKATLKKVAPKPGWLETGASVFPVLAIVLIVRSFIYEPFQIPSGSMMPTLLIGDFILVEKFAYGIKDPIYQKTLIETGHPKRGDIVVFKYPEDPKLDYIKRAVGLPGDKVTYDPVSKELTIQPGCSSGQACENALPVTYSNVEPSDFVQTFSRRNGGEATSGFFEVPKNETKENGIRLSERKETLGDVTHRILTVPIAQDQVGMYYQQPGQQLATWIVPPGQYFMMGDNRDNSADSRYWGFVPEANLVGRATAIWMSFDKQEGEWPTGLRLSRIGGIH

| Compound | MIC (Escherichia coli) [µg/mL] | MIC (Staphylococcus aureus [1]) [µg/mL] | MIC [2] [µg/mL] | MIC (Staphylococcus aureus [3]) [µg/mL] | IC50 (Signal peptidase I) [nM] |
| --- | --- | --- | --- | --- | --- |
| CC(C)C(=O)O[C@H](C)[C@H]1C(=O)N2C(C(=O)OCc3ccc([N+](=O)[O-])cc3)=CS[C@@H]12 | > 200 | > 200 | 50 (≈ 119 µM) | > 200 |  |
| CC(C)NC(=O)O[C@H](C)[C@H]1C(=O)N2C(C(=O)OCc3ccc([N+](=O)[O-])cc3)=CS[C@@H]12 | > 200 | > 200 | 100 (≈ 230 µM) | 100 (≈ 230 µM) |  |
| CCC(=O)O[C@H](C)[C@H]1C(=O)N2C(C(=O)OCc3ccc([N+](=O)[O-])cc3)=CS[C@@H]12 | > 200 | > 200 | 100 (≈ 246 µM) | > 200 |  |
| CC[C@H](C)[C@H](NC(C)=O)C(=O)O[C@H](C)[C@H]1C(=O)N2C(C(=O)OCc3ccc([N+](=O)[O-])cc3)=CS[C@@H]12 | > 200 | > 200 | > 200 | > 200 |  |
| CC(=O)N[C@@H](C)C(=O)O[C@H](C)[C@H]1C(=O)N2C(C(=O)OCc3ccc([N+](=O)[O-])cc3)=CS[C@@H]12 | > 200 | > 200 | > 200 | > 200 |  |
| COCCOCO[C@H](C)[C@H]1C(=O)N2C(C(=O)OCc3ccc([N+](=O)[O-])cc3)=CS[C@@H]12 | > 200 | 200 (≈ 456 µM) | 100 (≈ 228 µM) | > 200 |  |
| CC(=O)O[C@H](C)[C@H]1C(=O)N2C(C(=O)OCc3ccc([N+](=O)[O-])cc3)=CS[C@@H]12 | > 200 | > 200 | 100 (≈ 255 µM) | > 200 |  |
| CCNC(=O)O[C@H](C)[C@H]1C(=O)N2C(C(=O)OCc3ccc([N+](=O)[O-])cc3)=CS[C@@H]12 | > 200 | > 200 | 100 (≈ 237 µM) | 100 (≈ 237 µM) |  |
| C[C@@H](O)[C@H]1C(=O)N2C(C(=O)OCc3ccc([N+](=O)[O-])cc3)=CS[C@@H]12 | > 200 | 200 (≈ 571 µM) | 50 (≈ 143 µM) | > 200 |  |
| COCO[C@H](C)[C@H]1C(=O)N2C(C(=O)OCc3ccc([N+](=O)[O-])cc3)=CS[C@@H]12 | > 200 | > 200 | 50 (≈ 127 µM) | > 200 |  |
| CCOCO[C@H](C)[C@H]1C(=O)N2C(C(=O)OCc3ccc([N+](=O)[O-])cc3)=CS[C@@H]12 | > 200 | > 200 | 50 (≈ 122 µM) | > 200 |  |
| C[C@@H](O)[C@H]1C(=O)N2C(C(=O)O)=CS[C@@H]12 |  |  |  |  | 180 |
| CC(=O)NCC(=O)O[C@H](C)[C@H]1C(=O)N2C(C(=O)OCc3ccc([N+](=O)[O-])cc3)=CS[C@@H]12 | > 200 | > 200 | > 200 | > 200 |  |
| CCCC(=O)O[C@H](C)[C@H]1C(=O)N2C(C(=O)OCc3ccc([N+](=O)[O-])cc3)=CS[C@@H]12 | > 200 | > 200 | 100 (≈ 238 µM) | > 200 |  |
| CC(=O)N[C@H](C(=O)O[C@H](C)[C@H]1C(=O)N2C(C(=O)OCc3ccc([N+](=O)[O-])cc3)=CS[C@@H]12)C(C)C | > 200 | > 200 | > 200 | > 200 |  |
| CC(C)CC(=O)O[C@H](C)[C@H]1C(=O)N2C(C(=O)OCc3ccc([N+](=O)[O-])cc3)=CS[C@@H]12 | > 200 | > 200 | 100 (≈ 230 µM) | > 200 |  |
